Reference: ChEMBL document CHEMBL4393674, “Synthesis, and evaluation of in vitro and in vivo anticancer activity of 14-substituted oridonin analogs: A novel and potent cell cycle arrest and apoptosis inducer through the p53-MDM2 pathway” (Eur J Med Chem, 2019)
Active and inactive are the calls of the source. The calls are words filed in the database; no cut-off is given here.

What was measured:
[1] = test system: HCT-116; experiment: Induction of apoptosis in human HCT116 cell assessed as late apoptotic cells at 3 uM incubated for 24 hrs by annexin V/PI staining based flow cytometric analysis (reference value: 8.04%); type: functional
[2] = test system: HCT-116; experiment: Induction of apoptosis in human HCT116 cell assessed as increase in caspase9 protein expression level incubated for 24 hrs by Western blot analysis; type: functional, cell-based
[3] = Toxicity in athymic nu/nu mouse xenografted with human HCT116 cells assessed as change in body weight at 25 mg/kg, ip administered once per day for 20 days and measured on day 21; type: organism-based; conditions: in vivo, 480 h
In short: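 HCT116 cells were inoculated subcutaneously into nude mice, six animals per group. Mice received 25 mg/kg compound or vehicle solution. Body weight and tumour size were recorded every two days.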

[4] = test system: HCT-116; experiment: Induction of cell cycle arrest in human HCT116 cells assessed as accumulation at G2/M phase at 1 uM incubated for 24 hrs by propidium iodide-staining based flow cytometric analysis (reference value: 11.90%); type: functional
[5] = test system: HCT-116; experiment: Induction of cell cycle arrest in human HCT116 cells assessed as accumulation at G1 phase at 0.30 uM incubated for 24 hrs by propidium iodide-staining based flow cytometric analysis (reference value: 64.90%); type: functional
[6] = test system: HCT-116; experiment: Induction of apoptosis in human HCT116 cell assessed as necrotic cells at 0.3 uM incubated for 24 hrs by annexin V/PI staining based flow cytometric analysis (reference value: 5.62%); type: functional
[7] = test system: HCT-116; experiment: Induction of apoptosis in human HCT116 cell assessed as upregulation of p21 protein expression level at 0.03 to 3 uM incubated for 24 hrs by Western blot analysis; type: functional, cell-based
[8] = test system: HCT-116; experiment: Induction of apoptosis in human HCT116 cell assessed as increase in caspase3 protein expression level at 3 uM incubated for 24 hrs by Western blot analysis; type: functional, cell-based
[9] = test system: HCT-116; experiment: Induction of apoptosis in human HCT116 cell assessed as necrotic cells at 3 uM incubated for 24 hrs by annexin V/PI staining based flow cytometric analysis (reference value: 5.62%); type: functional
[10] = test system: HCT-116; experiment: Antitumor activity against human HCT116 cells xenografted in athymic nu/nu mouse assessed as tumour growth inhibition at 25 mg/kg, ip administered once per day for 20 days and measured on day 21 by caliper method relative to control; type: functional; conditions: HCT-116, ip, read-out: TGI
In short: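 Xenografts made by subcutaneous inoculation of HCT116 cells into nude mice. Six animals per group. Groups were vehicle control, oridonin 25 mg/kg, test compound 25 mg/kg and paclitaxel 25 mg/kg. Tumour size and body weight recorded every two days. At the end the mice were sacrificed and tumours excised and weighed. Growth inhibition rate calculated against the control group.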

[11] = test system: HCT-116; experiment: Induction of cell cycle arrest in human HCT116 cells assessed as accumulation at S phase at 0.03 uM incubated for 24 hrs by propidium iodide-staining based flow cytometric analysis (reference value: 23.30%); type: functional
[12] = test system: HCT-116; experiment: Potency index, ratio of IC50 for oridonin to IC50 for test compound for inhibition of human HCT116 cells incubated for 48 hrs by MTT assay; type: functional
In short: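 HCT116 cells grown in RPMI 1640 with 10% heat-inactivated FBS and penicillin/streptomycin at 37℃, 5% CO2. Cells adhered 24 h, then were exposed 48 h to 0.3, 1, 3 and 10 µM compound, with DMSO as vehicle and oridonin run alongside. MTT (final 2 mg/mL) was added for 4 h, formazan dissolved in DMSO, and OD read at 492 nm. The index is oridonin IC50 divided by the compound's IC50.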

[13] = test system: HCT-116; experiment: Induction of cell cycle arrest in human HCT116 cells assessed as accumulation at G2/M phase at 0.03 uM incubated for 24 hrs by propidium iodide-staining based flow cytometric analysis (reference value: 11.90%); type: functional
[14] = test system: HCT-116; experiment: Induction of apoptosis in human HCT116 cell assessed as decrease in Bcl2 protein expression level incubated for 24 hrs by Western blot analysis; type: functional, cell-based
[15] = test system: HCT-116; experiment: Inhibition of colony formation in human HCT116 cells assessed as reduction in size of colonies incubated for 7 days by crystal violet staining based assay; type: functional, cell-based
In short: (§1)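 HCT116 cells were seeded at 600 per well in RPMI 1640 with 10% FBS. After 12 h the medium was refreshed and cells were treated with 0.03, 0.06 or 0.12 µM compound in DMSO, with DMSO alone as control, for 7 days. Cells were fixed in 4% paraformaldehyde (30 min) and stained with 0.1% crystal violet (15 min, room temperature). Colonies were aggregates of >50 cells, expressed as treated/untreated ratio, from ≥3 independent experiments.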

[16] = test system: HCT-116; experiment: Inhibition of colony formation in human HCT116 cells assessed as reduction in number of colonies incubated for 7 days by crystal violet staining based assay; type: functional, cell-based; in short: as §1
[17] = test system: HCT-116; experiment: Induction of apoptosis in human HCT116 cell assessed as inhibition of MDM2 protein expression at > 0.1 uM incubated for 24 hrs by Western blot analysis; type: functional, cell-based
[18] = test system: HCT-116; experiment: Induction of cell cycle arrest in human HCT116 cells assessed as increase in accumulation at S phase incubated for 24 hrs by propidium iodide-staining based flow cytometric analysis; type: functional
[19] = test system: HCT-116; experiment: Induction of cell cycle arrest in human HCT116 cells assessed as accumulation at G1 phase at 0.03 uM incubated for 24 hrs by propidium iodide-staining based flow cytometric analysis (reference value: 64.90%); type: functional
[20] = test system: HCT-116; experiment: Induction of apoptosis in human HCT116 cell assessed as early apoptotic cells at 1 uM incubated for 24 hrs by annexin V/PI staining based flow cytometric analysis (reference value: 5.98%); type: functional
[21] = Selectivity index, ratio of IC50 for human L02 cells to IC50 for human Bel7402 cells; type: toxicity; conditions: L02 cells versus Bel7402 cells, read-out: Ratio IC50
In short: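 Cells were grown in RPMI 1640 with 10% heat-inactivated FBS and penicillin/streptomycin at 37℃, 5% CO2. They were seeded for exponential growth, allowed to adhere 24 h, then exposed 48 h to 0.3, 1, 3 and 10 µM or DMSO. MTT was added (final 2 mg/mL) for 4 h, formazan was dissolved in DMSO, and OD was read at 492 nm. Potency and selectivity indices are ratios of these IC50 values, with L02 normal liver cells as reference for selectivity.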

[22] = test system: HCT-116; experiment: Induction of cell cycle arrest in human HCT116 cells assessed as increase in accumulation at G2/M phase incubated for 24 hrs by propidium iodide-staining based flow cytometric analysis; type: functional
[23] = test system: HCT-116; experiment: Induction of apoptosis in human HCT116 cell assessed as early apoptotic cells at 0.3 uM incubated for 24 hrs by annexin V/PI staining based flow cytometric analysis (reference value: 5.98%); type: functional
[24] = test system: HCT-116; experiment: Induction of apoptosis in human HCT116 cell assessed as late apoptotic cells at 0.1 uM incubated for 24 hrs by annexin V/PI staining based flow cytometric analysis (reference value: 8.04%); type: functional
[25] = test system: HCT-116; experiment: Induction of apoptosis in human HCT116 cell assessed as live cells at 0.3 uM incubated for 24 hrs by annexin V/PI staining based flow cytometric analysis (reference value: 80.4%); type: functional
[26] = test system: HCT-116; experiment: Induction of apoptosis in human HCT116 cell assessed as late apoptotic cells at 1 uM incubated for 24 hrs by annexin V/PI staining based flow cytometric analysis (reference value: 8.04%); type: functional
[27] = test system: HCT-116; experiment: Induction in cell cycle arrest in human HCT116 cells assessed as inhibition in cyclin B1 protein expression level at 3 uM incubated for 24 hrs by Western blot analysis; type: functional, cell-based

Structure (SMILES): C=C1C(=O)[C@]23[C@H](OC(=O)c4cc5ccc(OC)cc5[nH]4)[C@H]1CC[C@H]2[C@@]12CO[C@]3(O)[C@@H](O)[C@@H]1C(C)(C)CC[C@@H]2O
- Activity [1]: 35.2%
- Activity [2]: Dose-dependent effect
- Activity [3]: Toxic
- Activity [4]: 39.42%
- Activity [5]: 39.7%
- Activity [6]: 3.36%
- Activity [7]: Active
- Activity [8]: Active
- Activity [9]: 0.6%
- inhibition in vivo at 25 mg/kg [10]: 85.8%
- Activity [11]: 24.29%
- Ratio IC50 [12]: 43
- Activity [13]: 22.98%
- Activity [14]: Dose-dependent effect
- inhibition [15]: Dose-dependent effect
- inhibition [16]: Dose-dependent effect
- Activity [17]: Active
- Activity [18]: Dose-dependent effect
- Activity [19]: 52.73%
- Activity [20]: 16.9%
- selectivity ratio [21]: 1.73
- Activity [22]: Dose-dependent effect
- Activity [23]: 17.5%
- Activity [24]: 11.3%
- Activity [25]: 44.4%
- Activity [26]: 49.5%
- inhibition [27]: Active
